Measurements as given in ChEMBL document CHEMBL1152805, “Dual inhibitors of phosphodiesterase-4 and serotonin reuptake” (J Med Chem, 2009).
The source made the active and inactive calls. No cut-off for these calls is given here.

What was measured:
[1] = test system: Mus musculus; assay: Antidepressant activity in ICR mouse assessed as decrease in immobility duration at 0.5 umol/kg, ip administered 30 mins prior to test by forced swimming test; type: functional, organism-based
How it was run: (§1)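 Male ICR mice (26.2 ± 0.3 g), 12 h light cycle. Drug in 0.9% saline with 5% DMSO, given i.p. 30 min before the forced-swim test. Lower doses were tested first, then higher doses 1 week later after re-randomization. Swim pretest on 2 successive days, test 24 h later: 6 min in a cylinder with 28 cm of water at 23 ± 1°C, recording immobility. n = 9–11; ANOVA with Dunnett's test.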

[2] = test system: Mus musculus; assay: Antidepressant activity in ICR mouse assessed as decrease in immobility duration at 5 umol/kg, ip administered 30 mins prior to test after 1 week by forced swimming test; type: functional, organism-based; how it was run: as §1
[3] = test system: Mus musculus; assay: Antidepressant activity in BALB/c mouse assessed as decrease in immobility duration at 37.4 umol/kg, ip administered 23 hrs, 5 hrs and 1 hr prior to test measured after 4 weeks by forced swimming test; type: functional, organism-based
How it was run: (§2)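 Male Balb/c mice (22.4 ± 0.1 g), second session run 4 weeks after the first. Drug in 0.9% saline with 5% DMSO (vehicle alone as control), given i.p. 23, 5 and 1 hr before the forced-swim test, with no pretest training. Each mouse was placed 6 min in a water-filled cylinder (23 ± 1°C) and immobility duration recorded. n = 10–11; one-way ANOVA with Dunnett's test.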

[4] = test system: Mus musculus; assay: Antidepressant activity in BALB/c mouse assessed as decrease in immobility duration at 1 mg/kg, ip administered 23 hrs, 5 hrs and 1 hr prior to test measured after 4 weeks by forced swimming test; type: functional, organism-based; design: dose 1 mg/kg; how it was run: as §2
[5] = test system: Mus musculus; assay: Antidepressant activity in ICR mouse assessed as decrease in immobility duration at 1 umol/kg, ip administered 30 mins prior to test by forced swimming test; type: functional, organism-based; how it was run: as §1
[6] = test system: Mus musculus; assay: Antidepressant activity in ICR mouse assessed as decrease in immobility duration at 10 umol/kg, ip administered 30 mins prior to test after 1 week by forced swimming test; type: functional, organism-based; how it was run: as §1
[7] = Metabolic stability in mouse liver microsomes assessed as half life at 40 uM after 60 mins by HPLC in presence of NADPH; type: ADME, Microsome; conditions: 1 h
How it was run: (§3)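 Liver microsomes (0.5 mg protein) in potassium phosphate buffer, pH 7.4, with an NADPH-generating system (NADP+, glucose-6-phosphate, G6P dehydrogenase), DETAPAC and MgCl2. Test compound added at 40 µM and incubated at 37 °C with shaking. Samples stopped with CH2Cl2/2-propanol at 0, 10, 25, 40 and 60 min. Substrate loss measured by HPLC and half-life calculated.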

[8] = test system: Liver microsomes; assay: Metabolic stability in human liver microsomes assessed as half life after 60 mins by HPLC in presence of NADPH; type: ADME, Microsome; conditions: 1 h; how it was run: as §3
[9] = biological target: 3',5'-cyclic-AMP phosphodiesterase 4B (Homo sapiens, UniProt Q07343); assay: Inhibition of human recombinant PDE4B3 assessed as inhibition of cAMP hydrolysis
[10] = biological target: 3',5'-cyclic-AMP phosphodiesterase 4A (Homo sapiens, UniProt P27815); assay: Inhibition of human recombinant PDE4A1 assessed as inhibition of cAMP hydrolysis
[11] = biological target: T1, Sodium-dependent dopamine transporter (Homo sapiens, UniProt Q01959); assay: Displacement of [3H]dopamine from human recombinant DAT expressed in HEK293 cells by scintillation counting; type: cell-based
How it was run: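 Suspended HEK-hDAT cells preincubated 10 min at 25 °C with test compound in Krebs-HEPES buffer. [3H]dopamine then added (20 nM final) for 10 min. Uptake stopped by filtration onto polyethylenimine-soaked GF/C filters, and radioactivity counted. Specific uptake defined with 5 µM mazindol. Triplicates, 3–4 experiments; Ki by Cheng-Prusoff.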

[12] = test system: Mus musculus; assay: Antidepressant activity in ICR mouse assessed as decrease in immobility duration at 40 mg/kg, ip by forced swimming test; type: functional, organism-based; design: dose 40 mg/kg
[13] = test system: Mus musculus; assay: Antidepressant activity in BALB/c mouse assessed as decrease in immobility duration at 20 mg/kg, ip administered 30 mins prior to test by forced swimming test; type: functional, organism-based; design: dose 20 mg/kg
How it was run: (§4)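 Acute dosing in male Balb/c mice (22.4 ± 0.1 g), i.p. 30 min before the forced-swim test. Vehicle was saline with 5% DMSO. Pretest swims were given on two successive days, then the test 24 h later. Each swim lasted 6 min in a cylinder of water 28 cm deep at 23 ± 1°C, scoring immobility (upright floating). n = 10–11. One-way ANOVA with Dunnett's test.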

[14] = test system: Mus musculus; assay: Antidepressant activity in BALB/c mouse assessed as decrease in immobility duration at 32.3 umol/kg, ip administered 23 hrs, 5 hrs and 1 hr prior to test measured after 4 weeks by forced swimming test; type: functional, organism-based
How it was run: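 Male Balb/c mice received subchronic i.p. dosing at 23, 5 and 1 hr before the forced-swim test, with no pretest training. This session ran 4 weeks after the acute session. Vehicle was saline with 5% DMSO. The swim lasted 6 min in a cylinder of water 28 cm deep at 23 ± 1°C, scoring immobility duration. n = 10–11. One-way ANOVA with Dunnett's test.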

[15] = test system: Mus musculus; assay: Antidepressant activity in ICR mouse assessed as decrease in immobility duration at 65 umol/kg, ip administered 30 mins prior to test by forced swimming test; type: functional, organism-based
[16] = test system: Mus musculus; assay: Antidepressant activity in ICR mouse assessed as decrease in immobility duration at 0.5 mg/kg, ip once a day for 8 days by forced swimming test; type: functional, organism-based; design: dose 0.5 mg/kg
[17] = test system: Mus musculus; assay: Antidepressant activity in ICR mouse assessed as decrease in immobility duration at 0.5 mg/kg, ip by forced swimming test; type: functional, organism-based; design: dose 0.5 mg/kg
[18] = test system: Mus musculus; assay: Antidepressant activity in BALB/c mouse assessed as decrease in immobility duration at 37.4 umol/kg, ip administered 30 mins prior to test by forced swimming test; type: functional, organism-based
How it was run: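 Acute dosing in male Balb/c mice (22.4 ± 0.1 g). Drug in 0.9% saline with 5% DMSO, given i.p. 30 min before the forced-swim test. Swim pretest once daily on 2 successive days, then test 24 h later. Each session was 6 min in a cylinder filled to 28 cm with water at 23 ± 1°C, scoring immobility duration. n = 10–11; ANOVA with Dunnett's test.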

[19] = test system: Mus musculus; assay: Antidepressant activity in BALB/c mouse assessed as decrease in immobility duration at 35.5 umol/kg, ip administered 30 mins prior to test by forced swimming test; type: functional, organism-based; how it was run: as §4
[20] = biological target: T2, Sodium-dependent noradrenaline transporter (Homo sapiens, UniProt P23975); assay: Displacement of [125I]RTI-55 from human recombinant NET expressed in HEK293 cells by scintillation counting; type: cell-based
[21] = biological target: T2, Sodium-dependent noradrenaline transporter; assay: Displacement of [3H]norepinephrine from human recombinant NET expressed in HEK293 cells by scintillation counting; type: cell-based
[22] = biological target: 3',5'-cyclic-AMP phosphodiesterase 4D (Homo sapiens, UniProt Q08499); assay: Inhibition of human recombinant PDE4D3
[23] = biological target: T1, Sodium-dependent dopamine transporter; assay: Displacement of [125I]RTI-55 from human recombinant DAT expressed in HEK293 cells by scintillation counting; type: cell-based
[24] = biological target: T3, Sodium-dependent serotonin transporter (Homo sapiens, UniProt P31645); type: cell-based, HEK293
[25] = biological target: T3, Sodium-dependent serotonin transporter; assay: biochemical; type: cell-based, HEK293

Sequence of 3',5'-cyclic-AMP phosphodiesterase 4A (P27815 whole entry): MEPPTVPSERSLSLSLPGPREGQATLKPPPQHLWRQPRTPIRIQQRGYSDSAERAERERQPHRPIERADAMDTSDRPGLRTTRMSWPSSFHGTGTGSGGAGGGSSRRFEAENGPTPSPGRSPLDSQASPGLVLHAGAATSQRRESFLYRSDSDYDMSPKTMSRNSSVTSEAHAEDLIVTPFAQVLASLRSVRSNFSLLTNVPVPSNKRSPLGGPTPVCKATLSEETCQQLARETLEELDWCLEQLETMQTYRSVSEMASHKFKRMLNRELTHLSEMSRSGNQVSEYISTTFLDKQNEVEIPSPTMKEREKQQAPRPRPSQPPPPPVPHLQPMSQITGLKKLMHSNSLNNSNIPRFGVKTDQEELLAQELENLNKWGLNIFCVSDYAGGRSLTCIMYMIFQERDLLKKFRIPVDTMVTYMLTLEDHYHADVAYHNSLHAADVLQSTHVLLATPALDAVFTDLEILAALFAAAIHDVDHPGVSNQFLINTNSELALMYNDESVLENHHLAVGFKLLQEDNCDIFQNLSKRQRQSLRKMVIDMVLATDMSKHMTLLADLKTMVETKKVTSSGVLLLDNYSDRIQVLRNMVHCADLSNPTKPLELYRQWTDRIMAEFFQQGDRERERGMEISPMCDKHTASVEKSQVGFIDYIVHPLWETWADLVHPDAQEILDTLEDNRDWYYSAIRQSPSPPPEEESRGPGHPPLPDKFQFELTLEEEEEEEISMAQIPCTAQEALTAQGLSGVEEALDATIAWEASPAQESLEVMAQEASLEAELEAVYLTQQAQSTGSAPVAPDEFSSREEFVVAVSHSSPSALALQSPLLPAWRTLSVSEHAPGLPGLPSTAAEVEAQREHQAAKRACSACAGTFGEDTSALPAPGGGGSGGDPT
T1 sequence (Q01959 whole entry): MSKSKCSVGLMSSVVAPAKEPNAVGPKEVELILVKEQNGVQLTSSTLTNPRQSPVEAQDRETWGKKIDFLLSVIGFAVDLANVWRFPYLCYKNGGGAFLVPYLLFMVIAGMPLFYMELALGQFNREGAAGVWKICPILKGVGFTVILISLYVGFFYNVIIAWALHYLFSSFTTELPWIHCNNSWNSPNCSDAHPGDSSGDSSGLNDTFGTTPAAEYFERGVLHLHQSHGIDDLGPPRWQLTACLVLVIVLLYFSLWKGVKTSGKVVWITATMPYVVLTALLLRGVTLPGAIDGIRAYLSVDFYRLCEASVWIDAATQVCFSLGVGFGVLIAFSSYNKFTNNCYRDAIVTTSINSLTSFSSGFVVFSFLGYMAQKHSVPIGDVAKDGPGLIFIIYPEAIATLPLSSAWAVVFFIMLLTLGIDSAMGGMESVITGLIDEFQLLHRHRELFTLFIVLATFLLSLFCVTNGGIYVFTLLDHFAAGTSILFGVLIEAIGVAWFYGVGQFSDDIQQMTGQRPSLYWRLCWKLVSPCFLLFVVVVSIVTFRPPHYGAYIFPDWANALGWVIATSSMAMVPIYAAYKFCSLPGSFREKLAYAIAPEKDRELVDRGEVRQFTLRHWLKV
Sequence of 3',5'-cyclic-AMP phosphodiesterase 4B (Q07343 whole entry): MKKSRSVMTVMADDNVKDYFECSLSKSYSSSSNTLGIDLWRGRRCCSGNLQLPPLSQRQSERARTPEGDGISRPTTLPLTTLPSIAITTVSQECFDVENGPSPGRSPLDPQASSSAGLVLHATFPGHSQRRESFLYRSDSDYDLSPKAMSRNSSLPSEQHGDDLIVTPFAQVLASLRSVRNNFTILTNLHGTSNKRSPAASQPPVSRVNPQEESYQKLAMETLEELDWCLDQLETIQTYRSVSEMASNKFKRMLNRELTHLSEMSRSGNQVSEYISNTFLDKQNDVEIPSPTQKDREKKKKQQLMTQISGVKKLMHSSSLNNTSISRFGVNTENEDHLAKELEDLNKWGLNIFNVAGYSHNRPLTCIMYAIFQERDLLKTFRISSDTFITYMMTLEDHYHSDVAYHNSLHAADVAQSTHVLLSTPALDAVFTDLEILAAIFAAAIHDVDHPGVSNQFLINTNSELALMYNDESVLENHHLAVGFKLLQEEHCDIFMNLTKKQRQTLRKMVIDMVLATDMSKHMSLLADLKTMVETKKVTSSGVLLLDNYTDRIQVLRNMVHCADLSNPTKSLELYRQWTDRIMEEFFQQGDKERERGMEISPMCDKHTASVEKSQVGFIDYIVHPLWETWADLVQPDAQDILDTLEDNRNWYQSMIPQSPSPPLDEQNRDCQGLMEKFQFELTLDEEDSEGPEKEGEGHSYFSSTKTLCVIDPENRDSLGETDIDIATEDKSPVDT
T3 sequence (P31645 whole entry): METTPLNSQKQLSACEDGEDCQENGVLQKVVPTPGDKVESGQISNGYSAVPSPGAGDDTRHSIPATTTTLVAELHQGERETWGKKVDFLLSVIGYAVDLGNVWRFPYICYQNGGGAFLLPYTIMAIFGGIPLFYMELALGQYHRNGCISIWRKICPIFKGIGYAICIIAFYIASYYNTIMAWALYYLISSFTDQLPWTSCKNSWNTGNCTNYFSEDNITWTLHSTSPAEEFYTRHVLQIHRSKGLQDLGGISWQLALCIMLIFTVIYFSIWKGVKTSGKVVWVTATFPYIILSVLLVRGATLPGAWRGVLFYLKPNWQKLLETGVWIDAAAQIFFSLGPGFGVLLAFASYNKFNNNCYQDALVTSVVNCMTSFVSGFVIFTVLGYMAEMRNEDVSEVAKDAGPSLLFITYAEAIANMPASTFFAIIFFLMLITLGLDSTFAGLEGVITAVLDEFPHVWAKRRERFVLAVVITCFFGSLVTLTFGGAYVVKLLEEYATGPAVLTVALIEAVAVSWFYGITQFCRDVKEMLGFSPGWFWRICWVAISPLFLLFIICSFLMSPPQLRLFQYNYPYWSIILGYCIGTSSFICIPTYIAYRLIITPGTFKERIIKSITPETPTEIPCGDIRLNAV
T2 sequence (P23975 whole entry): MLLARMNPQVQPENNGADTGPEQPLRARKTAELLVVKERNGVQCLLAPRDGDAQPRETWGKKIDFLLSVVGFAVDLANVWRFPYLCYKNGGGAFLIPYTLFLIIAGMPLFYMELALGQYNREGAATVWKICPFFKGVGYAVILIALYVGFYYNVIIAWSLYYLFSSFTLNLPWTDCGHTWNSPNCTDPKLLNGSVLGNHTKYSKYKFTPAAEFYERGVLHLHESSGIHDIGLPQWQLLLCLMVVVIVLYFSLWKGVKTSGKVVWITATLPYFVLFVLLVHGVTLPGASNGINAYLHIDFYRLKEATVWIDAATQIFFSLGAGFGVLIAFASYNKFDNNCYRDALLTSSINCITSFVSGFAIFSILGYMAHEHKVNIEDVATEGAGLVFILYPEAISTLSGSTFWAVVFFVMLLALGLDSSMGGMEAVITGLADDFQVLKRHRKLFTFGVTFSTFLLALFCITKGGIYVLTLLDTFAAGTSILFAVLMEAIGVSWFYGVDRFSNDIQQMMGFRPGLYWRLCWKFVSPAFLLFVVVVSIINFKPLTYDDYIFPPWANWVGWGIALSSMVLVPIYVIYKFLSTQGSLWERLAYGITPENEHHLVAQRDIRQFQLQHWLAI
Sequence of 3',5'-cyclic-AMP phosphodiesterase 4D (Q08499 whole entry): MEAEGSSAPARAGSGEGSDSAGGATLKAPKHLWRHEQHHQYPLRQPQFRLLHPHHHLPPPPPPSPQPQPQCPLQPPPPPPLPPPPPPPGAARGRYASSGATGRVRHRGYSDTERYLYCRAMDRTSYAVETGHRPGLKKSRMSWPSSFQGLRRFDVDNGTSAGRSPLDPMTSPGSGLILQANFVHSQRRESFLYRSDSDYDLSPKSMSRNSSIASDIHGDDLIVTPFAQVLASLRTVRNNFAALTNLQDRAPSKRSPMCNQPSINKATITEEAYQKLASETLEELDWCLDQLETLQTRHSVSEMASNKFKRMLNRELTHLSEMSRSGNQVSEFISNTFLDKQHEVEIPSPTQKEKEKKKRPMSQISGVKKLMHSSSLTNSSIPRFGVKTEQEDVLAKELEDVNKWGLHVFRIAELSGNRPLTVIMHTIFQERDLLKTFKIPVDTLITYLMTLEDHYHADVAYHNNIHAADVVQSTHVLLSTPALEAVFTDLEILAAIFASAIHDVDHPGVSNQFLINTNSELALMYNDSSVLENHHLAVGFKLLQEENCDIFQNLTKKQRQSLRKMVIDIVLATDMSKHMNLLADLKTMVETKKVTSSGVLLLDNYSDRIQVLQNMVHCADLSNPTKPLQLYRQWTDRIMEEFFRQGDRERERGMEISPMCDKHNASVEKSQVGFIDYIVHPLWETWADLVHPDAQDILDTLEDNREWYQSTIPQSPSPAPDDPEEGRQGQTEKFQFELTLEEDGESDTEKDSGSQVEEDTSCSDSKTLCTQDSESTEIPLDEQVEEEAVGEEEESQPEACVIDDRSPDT

Question: What does the source list for `COc1ccc(C2=NNC(=O)C3CC=CCC23)cc1OC` (configuration not stated)?
Answer: Activity [1]: Active; Activity [2]: Active; Activity [3]: Active; Activity [4]: Active; Activity [5]: Active; Activity [6]: Active; t1/2 [7]: 3.522 h; Stability [8]: Stable; Ki [9]: 0.25 µM; Ki [10]: > 1 µM

Question: With `CNCCC1CCC(CCc2cc(F)ccc2OC)O1` (configuration not stated) as the molecule, how does the IC50 [11] read?
Answer: The IC50 was greater than 100 µM.

Question: With `CNCCC(Oc1ccc(C(F)(F)F)cc1)c1ccccc1` (configuration not stated) as the molecule, how does the Activity [12] read?
Answer: Its Activity is “Active”.

Question: And the Activity [13]?
Answer: The Activity was “inactive”.

Question: What about the Activity [14] of the same molecule?
Answer: The Activity was “inactive”.

Question: What about the Activity [15] of the same molecule?
Answer: Its Activity is “Active”.

Question: For `COc1ccc(C2CNC(=O)C2)cc1OC1CCCC1` (configuration not stated), which Activity [16] is on record?
Answer: The Activity was “Active”.

Question: What about the Activity [17] of the same molecule?
Answer: The Activity was “inactive”.

Question: For `COc1ccc(F)cc1CCC1CCC(CCN)O1` (configuration not stated), which Activity [18] is on record?
Answer: The Activity was “inactive”.

Question: What about the Activity [3] of the same molecule?
Answer: Its Activity is “inactive”.

Question: With `COc1ccc(F)cc1CCCC1CCC(CCN)O1` (configuration not stated) as the molecule, how does the Activity [19] read?
Answer: The Activity was “inactive”.

Question: Which Ki [20] does the source give for `COc1ccc(F)c(CCCC2CCC(CCNCCCCCN3N=C(c4ccc(OC)c(OC)c4)[C@H]4CC=CC[C@H]4C3=O)O2)c1` (mixture of isomers) here?
Answer: The Ki was 7.44 µM.

Question: What about the IC50 [11] of the same molecule?
Answer: Its IC50 is 5.34 µM.

Question: What about the IC50 [21] of the same molecule?
Answer: The IC50 was 7.44 µM.

Question: What about the Stability [7] of the same molecule?
Answer: The Stability was “Stable”.

Question: What about the Stability [8] of the same molecule?
Answer: The Stability was “Stable”.

Question: And the Ki [22]?
Answer: Its Ki is 0.0012 µM.

Question: What about the Ki [9] of the same molecule?
Answer: The Ki was 0.5 µM.

Question: What about the Ki [10] of the same molecule?
Answer: Its Ki is greater than 1 µM.

Question: What about the Ki [23] of the same molecule?
Answer: The Ki was 5.34 µM.

Question: With `COc1ccc(F)cc1CCC1CCC(CCNCCCCCN2N=C(c3ccc(OC)c(OC)c3)[C@H]3CC=CC[C@H]3C2=O)O1` (mixture of isomers) as the molecule, how does the IC50 [11] read?
Answer: Its IC50 is 3.56 µM.

Question: What about the IC50 [24] of the same molecule?
Answer: Its IC50 is 0.127 µM.

Question: What about the Activity [1] of the same molecule?
Answer: Its Activity is “Active”.

Question: And the Activity [2]?
Answer: The Activity was “Active”.

Question: What about the Activity [4] of the same molecule?
Answer: The Activity was “inactive”.

Question: What about the Activity [5] of the same molecule?
Answer: Its Activity is “Active”.

Question: And the Activity [6]?
Answer: Its Activity is “Active”.

Question: And the t1/2 [7]?
Answer: The t1/2 was 2.565 h.

Question: What about the Stability [8] of the same molecule?
Answer: The Stability was “Stable”.

Question: What about the Ki [22] of the same molecule?
Answer: Its Ki is 0.002 µM.

Question: What about the Ki [9] of the same molecule?
Answer: The Ki was 0.199 µM.

Question: And the Ki [10]?
Answer: The Ki was greater than 1 µM.

Question: What about the Ki [23] of the same molecule?
Answer: The Ki was 2.48 µM.

Question: What about the Ki [25] of the same molecule?
Answer: The Ki was 0.156 µM.

Question: With `COc1ccc(C2=NN(CCCCCBr)C(=O)[C@@H]3CC=CC[C@H]23)cc1OC` (racemic) as the molecule, how does the IC50 [11] read?
Answer: The IC50 was greater than 100 µM.

Question: And the IC50 [24]?
Answer: Its IC50 is greater than 100 µM.

Question: And the Ki [23]?
Answer: Its Ki is greater than 100 µM.

Question: And the Ki [25]?
Answer: The Ki was greater than 100 µM.
